Assay results from ChEMBL document CHEMBL4765263, “Design, synthesis, biological evaluation of 6-(2-amino-1H-benzo[d]imidazole-6-yl)quinazolin-4(3H)-one derivatives as novel anticancer agents with Aurora kinase inhibition” (Eur J Med Chem, 2020).

Columns and labels:
MDA-MB-231 = assay: Cytotoxicity against human MDA-MB-231 cells assessed as reduction in cell viability incubated for 72 hrs by MTT assay; format: functional, cell-based; details: MDA-MB-231, 72 h
Method in brief: (§1)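 MTT viability assay. Cells kept in DMEM with 10% FBS at 37 °C and 5% CO2. Seeded at 5×10^3 cells per well and exposed to a range of compound concentrations from 20 mM DMSO stocks. IC50 is the mean of triplicate measurements.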

SH-SY5Y = assay: Cytotoxicity against human SH-SY5Y cells assessed as reduction in cell viability incubated for 72 hrs by MTT assay; format: functional, cell-based; method in brief: as §1
PC-3 = assay: Cytotoxicity against human PC-3 cells assessed as reduction in cell viability incubated for 72 hrs by MTT assay; format: functional, cell-based; details: PC-3, 72 h; method in brief: as §1
Aurora kinase B = Aurora kinase B (Homo sapiens, UniProt Q96GD4); assay: Inhibition of Aurora B (unknown origin) incubated for 1 hrs by HTRF assay
[1] = Solubility of compound in water; format: physicochemical; details: buffer
Aurora kinase A = target: T1, Aurora kinase A (Homo sapiens, UniProt O14965); assay: Inhibition of Aurora A (unknown origin) incubated for 1 hrs by HTRF assay
T1 sequence (O14965 whole entry): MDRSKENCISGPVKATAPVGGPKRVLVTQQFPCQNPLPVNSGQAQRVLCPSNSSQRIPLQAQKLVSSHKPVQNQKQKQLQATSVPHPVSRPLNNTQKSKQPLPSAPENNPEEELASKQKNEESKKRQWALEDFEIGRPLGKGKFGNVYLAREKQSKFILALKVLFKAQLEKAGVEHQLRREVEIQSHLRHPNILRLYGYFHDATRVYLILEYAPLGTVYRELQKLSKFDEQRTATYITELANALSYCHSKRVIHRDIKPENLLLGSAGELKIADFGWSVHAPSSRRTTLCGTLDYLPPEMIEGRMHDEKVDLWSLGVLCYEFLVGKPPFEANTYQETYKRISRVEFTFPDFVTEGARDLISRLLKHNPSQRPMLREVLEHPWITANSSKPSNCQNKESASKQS

Sequence of Aurora kinase B (Q96GD4 whole entry): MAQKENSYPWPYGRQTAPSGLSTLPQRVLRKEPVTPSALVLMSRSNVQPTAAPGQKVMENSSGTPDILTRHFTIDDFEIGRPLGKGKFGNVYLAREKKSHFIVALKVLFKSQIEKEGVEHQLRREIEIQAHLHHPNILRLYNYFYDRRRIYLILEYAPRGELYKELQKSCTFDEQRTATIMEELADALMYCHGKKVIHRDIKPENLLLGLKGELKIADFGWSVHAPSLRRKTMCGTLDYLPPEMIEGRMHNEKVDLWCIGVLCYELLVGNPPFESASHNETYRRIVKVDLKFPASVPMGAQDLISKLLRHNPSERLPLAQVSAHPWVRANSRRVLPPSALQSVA

SMILES	IC50 (MDA-MB-231) [µM]	IC50 (SH-SY5Y) [µM]	IC50 (PC-3) [µM]	IC50 (Aurora kinase B) [µM]	solubility [1]	IC50 (Aurora kinase A) [µM]
CCC(=O)Nc1nc2ccc(-c3ccc4ncn(CC(=O)N5CCOCC5)c(=O)c4c3)cc2[nH]1	> 20	> 20	> 20			
CCC(=O)Nc1nc2ccc(-c3ccc4ncn(CCc5c[nH]c6ccccc56)c(=O)c4c3)cc2[nH]1	0.55	1.23	1.67	0.33	Insoluble	0.0271
O=C(Nc1nc2ccc(-c3ccc4ncn(CCN5CCOCC5)c(=O)c4c3)cc2[nH]1)C1CCCCC1	10.2	14.2	16.5			
CCN(CC)C(=O)Nc1nc2ccc(-c3ccc4ncn(CCN5CCOCC5)c(=O)c4c3)cc2[nH]1	1.76	2.52	8.13		Soluble	
O=C(Nc1nc2ccc(-c3ccc4ncn(CCN5CCOCC5)c(=O)c4c3)cc2[nH]1)c1ccccc1	> 20	> 20	> 20			
CCCCn1cnc2ccc(-c3ccc4nc(NC(=O)CC)[nH]c4c3)cc2c1=O	> 20	> 20	> 20			
O=C(Nc1nc2ccc(-c3ccc4ncn(CCN5CCOCC5)c(=O)c4c3)cc2[nH]1)C1CC1	1.61	7.33	11.2			
CCS(=O)(=O)Nc1nc2ccc(-c3ccc4ncn(CC(=O)N5CCOCC5)c(=O)c4c3)cc2[nH]1	> 20	> 20	> 20			
CCS(=O)(=O)Nc1nc2ccc(-c3ccc4ncn(CCN5CCOCC5)c(=O)c4c3)cc2[nH]1	> 20	> 20	> 20			
CCS(=O)(=O)Nc1nc2ccc(-c3ccc4ncn(C)c(=O)c4c3)cc2[nH]1	> 20	> 20	> 20			
CN(C)C(=O)Nc1nc2ccc(-c3ccc4ncn(CCN5CCOCC5)c(=O)c4c3)cc2[nH]1	4.85	3.92	6.45		Soluble	
